# Results as given in ChEMBL document CHEMBL4184148 (Bioorg Med Chem Lett, 2017).
# Experiments:
# [1] = target: Serine/threonine-protein kinase SIK3 (Homo sapiens) (UniProt Q9Y2K2); assay: Binding affinity to wild-type human partial length QSK (A90 to L395 residues) expressed in HEK293 cells at 1 uM by Kinomescan method relative to control; format: cell-based
# [2] = system: Leucine-rich repeat serine/threonine-protein kinase 2 (Homo sapiens), Q5S007 [G2019S]; assay: Binding affinity to human partial length LRRK2 G2019S mutant (H970 to E2527 residues) expressed in HEK293 cells at 1 uM by Kinomescan method relative to control; format: cell-based
# [3] = target: Cyclin-dependent kinase 16 (Homo sapiens) (UniProt Q00536); assay: Binding affinity to wild-type human partial length PCTK1 (G160 to A474 residues) expressed in HEK293 cells at 1 uM by Kinomescan method relative to control; format: cell-based
# [4] = target: Calcium/calmodulin-dependent protein kinase type II subunit gamma (Homo sapiens) (UniProt Q13555); assay: Binding affinity to wild-type human partial length CAMK2G (R9 to A303 residues) expressed in Escherichia coli BL21 at 1 uM by Kinomescan method relative to control
# HEK293 = assay: Binding affinity to wild-type Mycobacterium tuberculosis partial length PKNB (M1 to G279 residues) expressed in HEK293 cells at 1 uM by Kinomescan method relative to control; format: cell-based
# [5] = target: Dual specificity testis-specific protein kinase 1 (Homo sapiens) (UniProt Q15569); assay: Binding affinity to wild-type human full length TESK1 (R37 to S626 residues) expressed in Escherichia coli BL21 at 1 uM by Kinomescan method relative to control
# Procedure, shortened: (§1)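 Kinome-wide competition binding panel run by an outside provider, with each compound tested at a single concentration. Activity is read against the kinase panel.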
# [6] = target: Microtubule-associated serine/threonine-protein kinase 1 (Homo sapiens) (UniProt Q9Y2H9); assay: Binding affinity to wild-type human partial length MAST1 (S346 to V730 residues) expressed in HEK293 cells at 1 uM by Kinomescan method relative to control; format: cell-based
# [7] = target: Calcium/calmodulin-dependent protein kinase type II subunit alpha (Homo sapiens) (UniProt Q9UQM7); assay: Binding affinity to wild-type human partial length CAMK2A (M1 to K328 residues) expressed in Escherichia coli BL21 at 1 uM by Kinomescan method relative to control
# [8] = system: Receptor-type tyrosine-protein kinase FLT3 (Homo sapiens), P36888 [K663Q]; assay: Binding affinity to human partial length FLT3 K663Q mutant (V592 to Y969 residues) expressed in Escherichia coli BL21 at 1 uM by Kinomescan method relative to control
# [9] = system: Tyrosine-protein kinase ABL1 (Homo sapiens), P00519 [F317L]; assay: Binding affinity to human non-phosphorylated ABL1 F317L mutant (S229 to K512 residues) expressed in HEK293 cells at 1 uM by Kinomescan method relative to control; format: cell-based
# [10] = system: Phosphatidylinositol 4,5-bisphosphate 3-kinase catalytic subunit alpha isoform (Homo sapiens), P42336 [E542K]; assay: Binding affinity to human partial length PIK3CA E542K mutant (R108 to N1068 residues) expressed in HEK293 cells at 1 uM by Kinomescan method relative to control; format: cell-based
# [11] = target: AP2-associated protein kinase 1 (Homo sapiens) (UniProt Q2M2I8); assay: Binding affinity to human wild-type AAK1 (G25 to L333 residues) expressed in Escherichia coli BL21 at 1 uM by Kinomescan method relative to control
# [12] = target: Mitogen-activated protein kinase kinase kinase 7 (Homo sapiens) (UniProt O43318); assay: Binding affinity to wild-type human partial length TAK1 (M1 to Q303 residues) expressed in HEK293 cells at 1 uM by Kinomescan method relative to control; format: cell-based
# [13] = system: Epidermal growth factor receptor (Homo sapiens), P00533 [G719C]; assay: Binding affinity to human partial length EGFR G719C mutant (R669 to V1011 residues) expressed in Escherichia coli BL21 at 1 uM by Kinomescan method relative to control
# [14] = target: Ephrin type-A receptor 7 (Homo sapiens) (UniProt Q15375); assay: Binding affinity to wild-type human partial length EPHA7 (Y608 to S912 residues) expressed in Escherichia coli BL21 at 1 uM by Kinomescan method relative to control
# [15] = system: Hepatocyte growth factor receptor (Homo sapiens), P08581 [Y1235D]; assay: Binding affinity to human partial length MET Y1235D mutant (D1010 to S1367 residues) expressed in Escherichia coli BL21 at 1 uM by Kinomescan method relative to control
# [16] = target: Cyclin-dependent kinase 15 (Homo sapiens) (UniProt Q96Q40); assay: Binding affinity to wild-type human full length PFTAIRE2 (M1 to W384 residues) expressed in Escherichia coli BL21 at 1 uM by Kinomescan method relative to control; procedure, shortened: as §1
# [17] = target: Serine/threonine-protein kinase 38 (Homo sapiens) (UniProt Q15208); assay: Binding affinity to wild-type human partial length NDR1 (N33 to E449 residues) expressed in HEK293 cells at 1 uM by Kinomescan method relative to control; format: cell-based
# [18] = target: Serine/threonine-protein kinase OSR1 (Homo sapiens) (UniProt O95747); assay: Binding affinity to wild-type human full length OSR1 (M1 to S527 residues) expressed in HEK293 cells at 1 uM by Kinomescan method relative to control; format: cell-based; procedure, shortened: as §1
# [19] = target: Cyclin-dependent kinase-like 1 (Homo sapiens) (UniProt Q00532); assay: Binding affinity to wild-type human full length CDKL1 (M1 to I358 residues) expressed in HEK293 cells at 1 uM by Kinomescan method relative to control; format: cell-based
# Procedure, shortened: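 Run as one kinome-wide competition binding panel with each compound at a single fixed concentration. Results were plotted as a kinome-wide selectivity map.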
# [20] = target: Tyrosine-protein kinase ABL1 (Homo sapiens) (UniProt P00519); assay: Binding affinity to wild-type human non-phosphorylated ABL1 (S229 to K512 residues) expressed in HEK293 cells at 1 uM by Kinomescan method relative to control; format: cell-based
# [21] = target: Mitogen-activated protein kinase 10 (Homo sapiens) (UniProt P53779); assay: Binding affinity to wild-type human partial length JNK3 (V28 to Q422 residues) expressed in HEK293 cells at 1 uM by Kinomescan method relative to control; format: cell-based
# [22] = target: Ephrin type-A receptor 6 (Homo sapiens) (UniProt Q9UF33); assay: Binding affinity to wild-type human partial length EPHA6 (Y700 to E1046 residues) expressed in Escherichia coli BL21 at 1 uM by Kinomescan method relative to control
# [23] = target: Serine/threonine-protein kinase SIK2 (Homo sapiens) (UniProt Q9H0K1); assay: Binding affinity to wild-type human full length SIK2 (M1 to N926 residues) expressed in Escherichia coli BL21 at 1 uM by Kinomescan method relative to control; procedure, shortened: as §1
# [24] = target: NT-3 growth factor receptor (Homo sapiens) (UniProt Q16288); assay: Binding affinity to wild-type human partial length TRKC (Q531 to G825 residues) expressed in HEK293 cells at 1 uM by Kinomescan method relative to control; format: cell-based
# Chain of Cyclin-dependent kinase 15 (Homo sapiens) (Q96Q40 whole entry, the tested form may be a part): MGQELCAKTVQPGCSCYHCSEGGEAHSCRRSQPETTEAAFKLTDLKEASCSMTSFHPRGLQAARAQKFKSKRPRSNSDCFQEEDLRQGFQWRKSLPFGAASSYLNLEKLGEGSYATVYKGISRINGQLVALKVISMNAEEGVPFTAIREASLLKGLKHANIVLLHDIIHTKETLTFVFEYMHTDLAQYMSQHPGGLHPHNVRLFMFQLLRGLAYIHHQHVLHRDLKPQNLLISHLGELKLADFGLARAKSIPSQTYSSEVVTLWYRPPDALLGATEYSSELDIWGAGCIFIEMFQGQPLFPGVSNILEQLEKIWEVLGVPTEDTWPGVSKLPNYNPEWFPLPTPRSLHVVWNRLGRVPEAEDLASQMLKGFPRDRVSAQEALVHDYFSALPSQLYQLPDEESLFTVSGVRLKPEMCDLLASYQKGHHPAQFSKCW
# Chain of Leucine-rich repeat serine/threonine-protein kinase 2 (Homo sapiens), Q5S007 [G2019S] (Q5S007 whole entry G2019S, the tested form may be a part): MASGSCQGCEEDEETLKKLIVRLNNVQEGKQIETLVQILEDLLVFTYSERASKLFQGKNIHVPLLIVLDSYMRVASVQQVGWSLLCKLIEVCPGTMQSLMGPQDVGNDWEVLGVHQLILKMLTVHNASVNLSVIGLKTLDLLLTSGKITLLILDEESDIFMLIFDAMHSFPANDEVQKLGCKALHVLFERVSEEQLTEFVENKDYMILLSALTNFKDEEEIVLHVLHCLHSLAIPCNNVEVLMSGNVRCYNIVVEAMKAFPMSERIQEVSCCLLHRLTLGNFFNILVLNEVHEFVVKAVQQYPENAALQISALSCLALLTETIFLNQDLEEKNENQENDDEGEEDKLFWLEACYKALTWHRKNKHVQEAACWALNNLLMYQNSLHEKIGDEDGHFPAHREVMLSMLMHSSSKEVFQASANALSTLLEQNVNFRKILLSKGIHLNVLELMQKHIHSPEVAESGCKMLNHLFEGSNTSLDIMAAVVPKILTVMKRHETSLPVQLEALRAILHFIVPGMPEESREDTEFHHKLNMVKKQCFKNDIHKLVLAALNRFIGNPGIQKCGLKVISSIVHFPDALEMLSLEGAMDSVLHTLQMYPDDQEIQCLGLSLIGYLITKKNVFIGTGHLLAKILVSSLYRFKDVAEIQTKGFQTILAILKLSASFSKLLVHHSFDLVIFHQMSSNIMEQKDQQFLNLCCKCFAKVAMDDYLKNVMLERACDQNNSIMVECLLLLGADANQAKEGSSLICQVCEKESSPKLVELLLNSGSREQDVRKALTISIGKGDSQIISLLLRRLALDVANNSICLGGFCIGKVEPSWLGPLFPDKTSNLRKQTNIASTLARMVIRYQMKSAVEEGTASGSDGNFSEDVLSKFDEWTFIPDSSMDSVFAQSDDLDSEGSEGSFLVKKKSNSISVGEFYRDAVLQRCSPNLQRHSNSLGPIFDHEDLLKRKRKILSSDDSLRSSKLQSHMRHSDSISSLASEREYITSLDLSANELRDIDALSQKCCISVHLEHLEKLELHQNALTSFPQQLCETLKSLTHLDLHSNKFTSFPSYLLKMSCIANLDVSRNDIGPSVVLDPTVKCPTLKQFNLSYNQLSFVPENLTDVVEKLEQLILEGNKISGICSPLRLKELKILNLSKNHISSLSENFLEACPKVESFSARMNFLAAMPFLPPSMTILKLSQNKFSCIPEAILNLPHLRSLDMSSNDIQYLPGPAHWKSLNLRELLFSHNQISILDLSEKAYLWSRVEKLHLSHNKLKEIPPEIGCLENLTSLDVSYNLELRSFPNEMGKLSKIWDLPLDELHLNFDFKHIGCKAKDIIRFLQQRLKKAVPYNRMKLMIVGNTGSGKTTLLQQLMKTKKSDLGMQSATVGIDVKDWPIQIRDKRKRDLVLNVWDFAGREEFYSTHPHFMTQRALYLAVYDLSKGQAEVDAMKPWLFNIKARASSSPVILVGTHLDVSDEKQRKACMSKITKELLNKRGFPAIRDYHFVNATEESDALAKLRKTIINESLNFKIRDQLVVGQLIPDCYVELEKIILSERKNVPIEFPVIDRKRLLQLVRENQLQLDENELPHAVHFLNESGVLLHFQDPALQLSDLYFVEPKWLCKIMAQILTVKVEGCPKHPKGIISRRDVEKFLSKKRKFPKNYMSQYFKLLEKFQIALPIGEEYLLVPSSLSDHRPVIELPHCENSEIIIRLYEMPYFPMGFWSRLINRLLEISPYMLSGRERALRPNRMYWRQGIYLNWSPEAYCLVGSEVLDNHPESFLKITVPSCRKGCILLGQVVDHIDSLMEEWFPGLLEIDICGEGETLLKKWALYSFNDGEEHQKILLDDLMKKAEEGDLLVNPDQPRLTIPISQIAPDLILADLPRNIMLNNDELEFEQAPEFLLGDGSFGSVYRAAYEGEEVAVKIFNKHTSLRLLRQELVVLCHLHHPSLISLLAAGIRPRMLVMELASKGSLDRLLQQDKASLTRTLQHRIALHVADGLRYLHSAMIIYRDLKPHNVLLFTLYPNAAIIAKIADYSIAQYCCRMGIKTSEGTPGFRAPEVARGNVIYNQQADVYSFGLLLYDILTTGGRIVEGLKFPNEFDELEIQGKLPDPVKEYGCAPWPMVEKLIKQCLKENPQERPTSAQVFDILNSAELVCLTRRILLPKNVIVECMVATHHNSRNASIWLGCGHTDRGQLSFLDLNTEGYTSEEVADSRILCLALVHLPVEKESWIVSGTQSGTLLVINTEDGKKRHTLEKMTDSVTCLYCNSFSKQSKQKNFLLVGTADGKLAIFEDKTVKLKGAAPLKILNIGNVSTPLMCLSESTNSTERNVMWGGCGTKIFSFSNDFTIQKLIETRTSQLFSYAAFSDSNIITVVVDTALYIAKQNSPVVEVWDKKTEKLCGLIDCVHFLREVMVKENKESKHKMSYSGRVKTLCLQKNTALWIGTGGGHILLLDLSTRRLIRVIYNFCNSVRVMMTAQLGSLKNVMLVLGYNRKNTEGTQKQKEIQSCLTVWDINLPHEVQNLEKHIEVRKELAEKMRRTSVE
# Chain of Serine/threonine-protein kinase OSR1 (Homo sapiens) (O95747 2-527 limits assumed): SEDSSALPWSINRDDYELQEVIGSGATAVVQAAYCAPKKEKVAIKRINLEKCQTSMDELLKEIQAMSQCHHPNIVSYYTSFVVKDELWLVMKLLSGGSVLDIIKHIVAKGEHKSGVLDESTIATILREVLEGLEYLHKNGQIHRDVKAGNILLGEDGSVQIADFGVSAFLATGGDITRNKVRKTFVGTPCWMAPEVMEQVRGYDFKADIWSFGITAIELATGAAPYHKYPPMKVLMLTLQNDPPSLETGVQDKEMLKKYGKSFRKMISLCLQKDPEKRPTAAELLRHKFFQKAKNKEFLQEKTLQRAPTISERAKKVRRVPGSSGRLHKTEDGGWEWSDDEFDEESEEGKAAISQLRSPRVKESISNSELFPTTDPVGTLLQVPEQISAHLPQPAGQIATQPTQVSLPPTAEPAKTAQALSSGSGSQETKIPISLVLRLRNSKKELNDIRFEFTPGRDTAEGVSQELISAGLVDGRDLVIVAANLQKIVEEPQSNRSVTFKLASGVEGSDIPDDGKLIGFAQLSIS
# Chain of Ephrin type-A receptor 7 (Homo sapiens) (Q15375 28-998 limits assumed): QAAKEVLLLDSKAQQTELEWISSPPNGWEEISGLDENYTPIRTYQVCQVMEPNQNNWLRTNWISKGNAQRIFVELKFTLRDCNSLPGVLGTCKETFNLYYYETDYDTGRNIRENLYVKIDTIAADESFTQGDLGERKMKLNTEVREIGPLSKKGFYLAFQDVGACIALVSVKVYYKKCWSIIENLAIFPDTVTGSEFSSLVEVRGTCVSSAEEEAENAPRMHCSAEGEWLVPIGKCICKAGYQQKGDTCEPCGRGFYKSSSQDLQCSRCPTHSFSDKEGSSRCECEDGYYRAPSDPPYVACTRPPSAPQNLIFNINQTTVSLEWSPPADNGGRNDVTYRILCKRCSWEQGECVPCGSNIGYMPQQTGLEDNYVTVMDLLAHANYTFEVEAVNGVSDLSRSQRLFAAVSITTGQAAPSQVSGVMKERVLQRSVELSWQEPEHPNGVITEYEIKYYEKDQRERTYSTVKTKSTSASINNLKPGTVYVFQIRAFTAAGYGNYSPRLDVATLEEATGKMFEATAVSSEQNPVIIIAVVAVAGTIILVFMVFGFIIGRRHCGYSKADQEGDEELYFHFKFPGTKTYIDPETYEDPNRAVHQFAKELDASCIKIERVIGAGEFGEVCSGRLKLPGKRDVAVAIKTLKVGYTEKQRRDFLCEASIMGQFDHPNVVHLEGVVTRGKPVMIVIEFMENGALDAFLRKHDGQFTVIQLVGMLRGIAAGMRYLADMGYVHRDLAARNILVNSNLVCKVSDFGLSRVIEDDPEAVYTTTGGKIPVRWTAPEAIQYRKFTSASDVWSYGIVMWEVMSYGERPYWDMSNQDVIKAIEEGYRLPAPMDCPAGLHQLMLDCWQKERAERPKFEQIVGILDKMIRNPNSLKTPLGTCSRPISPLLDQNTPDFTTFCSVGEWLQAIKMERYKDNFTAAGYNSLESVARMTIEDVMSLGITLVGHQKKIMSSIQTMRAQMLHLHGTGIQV
# Chain of Mitogen-activated protein kinase kinase kinase 7 (Homo sapiens) (O43318 whole entry, the tested form may be a part): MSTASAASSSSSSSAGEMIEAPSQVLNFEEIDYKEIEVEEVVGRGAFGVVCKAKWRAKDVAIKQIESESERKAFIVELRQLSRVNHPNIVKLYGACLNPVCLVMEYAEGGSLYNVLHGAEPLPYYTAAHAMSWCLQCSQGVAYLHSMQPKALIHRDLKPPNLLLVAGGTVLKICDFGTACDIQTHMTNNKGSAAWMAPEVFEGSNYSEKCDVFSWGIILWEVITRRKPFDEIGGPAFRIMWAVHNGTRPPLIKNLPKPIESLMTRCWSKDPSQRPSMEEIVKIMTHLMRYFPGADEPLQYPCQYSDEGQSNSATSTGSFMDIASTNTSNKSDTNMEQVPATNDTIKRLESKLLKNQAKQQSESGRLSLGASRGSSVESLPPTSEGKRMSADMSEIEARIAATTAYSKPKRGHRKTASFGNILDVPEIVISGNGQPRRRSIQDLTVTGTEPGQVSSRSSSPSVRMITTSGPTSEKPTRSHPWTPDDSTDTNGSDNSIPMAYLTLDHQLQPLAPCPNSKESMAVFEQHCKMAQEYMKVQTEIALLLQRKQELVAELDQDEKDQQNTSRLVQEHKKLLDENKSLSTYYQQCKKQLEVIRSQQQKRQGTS
SMILES,Activity [1] [%],Activity [2] [%],Activity [3] [%],Activity [4] [%],Activity (HEK293) [%],Activity [5] [%],Activity [6] [%],Activity [7] [%],Activity [8] [%],Activity [9] [%],Activity [10] [%],Activity [11] [%],Activity [12] [%],Activity [13] [%],Activity [14] [%],Activity [15] [%],Activity [16] [%],Activity [17] [%],Activity [18] [%],Activity [19] [%],other results
CCC(=O)Nc1ccc(C(=O)Nc2ccc(Nc3ncc4c(n3)N(C)c3ccc(C)cc3C(=O)N4C)cc2)cc1,100,100,74,97,68,100,80,88,81,72,76,100,66,95,86,91,100,80,90,88,Activity [20]: 67%; Activity [21]: 92%; Activity [22]: 76%; Activity [23]: 78%; Activity [24]: 89%
C=CC(=O)Nc1ccc(C(=O)Nc2ccc(Nc3ncc4c(n3)N(C)c3ccc(C)cc3C(=O)N4C)cc2)cc1,88,99,100,100,94,100,90,100,99,90,62,99,96,99,94,87,99,87,99,92,Activity [20]: 77%; Activity [21]: 100%; Activity [22]: 86%; Activity [23]: 89%; Activity [24]: 100%
